{"source": "ChEMBL document CHEMBL4261600", "about": "(Eur J Med Chem, 2018)", "key": {"[1]": {"target": "Aurora kinase A (Homo sapiens) (UniProt O14965)", "sequence (O14965 whole entry, the tested form may be a part)": "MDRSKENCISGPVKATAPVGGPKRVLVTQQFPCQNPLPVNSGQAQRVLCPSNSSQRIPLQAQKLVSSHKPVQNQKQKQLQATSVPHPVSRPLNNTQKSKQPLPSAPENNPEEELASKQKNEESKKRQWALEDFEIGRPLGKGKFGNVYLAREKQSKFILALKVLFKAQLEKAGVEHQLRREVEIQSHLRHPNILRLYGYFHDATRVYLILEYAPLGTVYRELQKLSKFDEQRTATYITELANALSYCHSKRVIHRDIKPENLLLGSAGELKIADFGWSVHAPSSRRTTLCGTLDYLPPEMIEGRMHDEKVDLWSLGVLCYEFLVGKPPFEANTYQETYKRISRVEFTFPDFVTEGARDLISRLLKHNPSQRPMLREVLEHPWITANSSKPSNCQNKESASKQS", "assay": "Binding affinity to wild-type human partial length AURKA (E122 to K401 residues) expressed in mammalian expression system assessed as remaining unbound target protein level at 1000 nM by Kinomescan method relative to control", "method_in_brief": "(§1)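 Profiled in a KINOMEscan binding panel with the inhibitor at a single concentration of 1 μM. Binding to each kinase was read out as percent of control, relative to a DMSO control. Strong binders were defined as those with a percent control value below 1.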"}, "[2]": {"target": "Testis-specific serine/threonine-protein kinase 1 (Homo sapiens) (UniProt Q9BXA7)", "sequence (Q9BXA7 whole entry, the tested form may be a part)": "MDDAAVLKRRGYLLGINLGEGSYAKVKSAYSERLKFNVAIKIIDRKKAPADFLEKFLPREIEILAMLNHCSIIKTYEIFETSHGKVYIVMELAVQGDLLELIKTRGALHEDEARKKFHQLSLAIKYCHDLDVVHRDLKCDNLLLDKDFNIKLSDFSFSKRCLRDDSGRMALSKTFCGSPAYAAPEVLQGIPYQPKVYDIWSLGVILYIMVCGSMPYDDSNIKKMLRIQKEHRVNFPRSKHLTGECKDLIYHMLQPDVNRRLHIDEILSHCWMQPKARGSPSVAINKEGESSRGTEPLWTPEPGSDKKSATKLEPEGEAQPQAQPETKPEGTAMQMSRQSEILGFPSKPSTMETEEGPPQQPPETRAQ", "assay": "Binding affinity to wild-type human full length TSSK1B (M1 to Q367 residues) expressed in bacterial expression system assessed as remaining unbound target protein level at 1000 nM by Kinomescan method relative to control", "method_in_brief": "(§2)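 KINOMEscan competition binding profile across a panel of 468 kinases and mutants, with the inhibitor tested at a single concentration of 1 μM. Binding is reported as percent of control, meaning signal relative to a DMSO control.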"}, "[3]": {"target": "Phosphatidylinositol 4,5-bisphosphate 3-kinase catalytic subunit alpha isoform (Homo sapiens) (UniProt P42336)", "assay": "Binding affinity to wild-type human partial length PIK3CA (R108 to N1068 residues) expressed in mammalian expression system assessed as remaining unbound target protein level at 1000 nM by Kinomescan method relative to control"}, "[4]": {"target": "Serine/threonine-protein kinase MRCK gamma (Homo sapiens) (UniProt Q6DT37)", "assay": "Binding affinity to wild-type human partial length DMPK2 (S46 to S408 residues) expressed in bacterial expression system assessed as remaining unbound target protein level at 1000 nM by Kinomescan method relative to control"}, "[5]": {"tested_on": "OCI-AML-3", "assay": "Antiproliferative activity against human OCI-AML3 cells after 72 hrs by Celltiter-Glo assay", "type": "functional", "settings": "OCI-AML-3, 72 h", "method_in_brief": "(§3)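 Cells seeded at 3000/well in 96-well plates, exposed to serially diluted compound for 72 h at 37 °C, 5% CO2. Viability read by CellTiter-Glo luminescence and normalized to DMSO control. GI50 derived from curve fit, mean of three independent measurements. Culture media: DMEM/10% FBS for adherent lines; IMDM for MV4-11 and MEC-1/2; RPMI 1640 for suspension lines and CHL.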"}, "[6]": {"target": "Tyrosine-protein kinase ABL2 (Homo sapiens) (UniProt P42684)", "assay": "Binding affinity to wild-type human ABL2 (A248 to G542 residues) expressed in bacterial expression system assessed as remaining unbound target protein level at 1000 nM by Kinomescan method relative to control", "method_in_brief": "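KINOMEscan competitive binding profile at 1 μM inhibitor. Remaining target binding reported as percent of DMSO control.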"}, "[7]": {"tested_on": "ALK tyrosine kinase receptor (Homo sapiens), Q9UM73 [C1156Y]", "sequence (Q9UM73 whole entry C1156Y, looked up, the tested form may be a part)": "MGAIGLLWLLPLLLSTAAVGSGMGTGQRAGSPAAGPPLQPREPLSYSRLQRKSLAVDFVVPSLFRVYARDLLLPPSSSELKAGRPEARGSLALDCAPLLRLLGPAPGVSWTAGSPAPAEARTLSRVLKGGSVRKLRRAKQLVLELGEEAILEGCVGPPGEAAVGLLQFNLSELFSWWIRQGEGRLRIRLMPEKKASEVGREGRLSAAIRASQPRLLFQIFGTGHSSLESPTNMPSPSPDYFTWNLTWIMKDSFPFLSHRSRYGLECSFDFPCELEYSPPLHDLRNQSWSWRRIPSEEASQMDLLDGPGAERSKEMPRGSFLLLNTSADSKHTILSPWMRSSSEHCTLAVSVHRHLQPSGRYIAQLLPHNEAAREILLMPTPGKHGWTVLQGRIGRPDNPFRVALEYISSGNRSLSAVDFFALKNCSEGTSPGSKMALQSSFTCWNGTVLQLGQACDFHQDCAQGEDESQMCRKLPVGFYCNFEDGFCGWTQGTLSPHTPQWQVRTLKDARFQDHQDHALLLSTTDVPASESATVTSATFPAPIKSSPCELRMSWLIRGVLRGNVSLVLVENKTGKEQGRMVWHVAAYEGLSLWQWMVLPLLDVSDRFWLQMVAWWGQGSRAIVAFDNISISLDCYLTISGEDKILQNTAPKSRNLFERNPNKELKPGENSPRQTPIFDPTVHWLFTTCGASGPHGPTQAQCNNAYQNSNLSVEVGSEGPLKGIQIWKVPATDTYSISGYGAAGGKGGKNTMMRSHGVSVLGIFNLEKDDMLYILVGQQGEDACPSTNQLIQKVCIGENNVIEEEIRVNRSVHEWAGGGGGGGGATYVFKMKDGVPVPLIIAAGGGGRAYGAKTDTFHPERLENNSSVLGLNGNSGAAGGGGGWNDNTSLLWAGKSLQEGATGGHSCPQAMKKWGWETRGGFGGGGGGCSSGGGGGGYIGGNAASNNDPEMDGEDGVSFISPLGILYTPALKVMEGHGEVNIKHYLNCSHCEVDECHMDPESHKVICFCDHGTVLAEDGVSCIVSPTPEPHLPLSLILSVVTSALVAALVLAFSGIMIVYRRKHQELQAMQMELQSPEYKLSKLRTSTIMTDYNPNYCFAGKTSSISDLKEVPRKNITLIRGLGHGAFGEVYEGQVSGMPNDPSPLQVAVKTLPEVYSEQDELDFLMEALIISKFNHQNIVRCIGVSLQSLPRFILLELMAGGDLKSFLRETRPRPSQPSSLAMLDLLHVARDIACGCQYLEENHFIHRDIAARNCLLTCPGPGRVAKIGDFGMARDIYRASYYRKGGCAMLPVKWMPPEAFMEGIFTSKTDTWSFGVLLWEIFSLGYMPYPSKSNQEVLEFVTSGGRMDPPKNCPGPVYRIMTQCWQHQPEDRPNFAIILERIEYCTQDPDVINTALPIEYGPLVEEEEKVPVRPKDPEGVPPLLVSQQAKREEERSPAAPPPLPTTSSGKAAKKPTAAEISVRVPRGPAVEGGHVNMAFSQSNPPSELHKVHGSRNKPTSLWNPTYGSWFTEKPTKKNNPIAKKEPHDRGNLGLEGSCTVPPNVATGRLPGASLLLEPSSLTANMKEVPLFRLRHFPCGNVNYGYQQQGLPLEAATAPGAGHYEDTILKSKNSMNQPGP", "assay": "Binding affinity to wild-type human partial length ALK C1156Y mutant (I1088 to E1409 residues) expressed in mammalian expression system assessed as remaining unbound target protein level at 1000 nM by Kinomescan method relative to control", "method_in_brief": "as §1"}, "[8]": {"target": "Membrane-associated tyrosine- and threonine-specific cdc2-inhibitory kinase (Homo sapiens) (UniProt Q99640)", "assay": "Binding affinity to wild-type human partial length PKMYT1 (A88 to G366 residues) expressed in bacterial expression system assessed as remaining unbound target protein level at 1000 nM by Kinomescan method relative to control"}, "[9]": {"target": "Calcium/calmodulin-dependent protein kinase type 1G (Homo sapiens) (UniProt Q96NX5)", "assay": "Binding affinity to wild-type human partial length CAMK1G (M1 to A342 residues) expressed in bacterial expression system assessed as remaining unbound target protein level at 1000 nM by Kinomescan method relative to control", "method_in_brief": "as §2"}, "[10]": {"species_on_record": "Homo sapiens", "assay": "Selectivity ratio of IC50 for recombinant full length His-tagged human CDK8/CyclinC to IC50 for recombinant full length His-tagged human CDK9/CyclinT1"}, "[11]": {"target": "BDNF/NT-3 growth factors receptor (Homo sapiens) (UniProt Q16620)", "sequence (Q16620 32-822 limits assumed)": "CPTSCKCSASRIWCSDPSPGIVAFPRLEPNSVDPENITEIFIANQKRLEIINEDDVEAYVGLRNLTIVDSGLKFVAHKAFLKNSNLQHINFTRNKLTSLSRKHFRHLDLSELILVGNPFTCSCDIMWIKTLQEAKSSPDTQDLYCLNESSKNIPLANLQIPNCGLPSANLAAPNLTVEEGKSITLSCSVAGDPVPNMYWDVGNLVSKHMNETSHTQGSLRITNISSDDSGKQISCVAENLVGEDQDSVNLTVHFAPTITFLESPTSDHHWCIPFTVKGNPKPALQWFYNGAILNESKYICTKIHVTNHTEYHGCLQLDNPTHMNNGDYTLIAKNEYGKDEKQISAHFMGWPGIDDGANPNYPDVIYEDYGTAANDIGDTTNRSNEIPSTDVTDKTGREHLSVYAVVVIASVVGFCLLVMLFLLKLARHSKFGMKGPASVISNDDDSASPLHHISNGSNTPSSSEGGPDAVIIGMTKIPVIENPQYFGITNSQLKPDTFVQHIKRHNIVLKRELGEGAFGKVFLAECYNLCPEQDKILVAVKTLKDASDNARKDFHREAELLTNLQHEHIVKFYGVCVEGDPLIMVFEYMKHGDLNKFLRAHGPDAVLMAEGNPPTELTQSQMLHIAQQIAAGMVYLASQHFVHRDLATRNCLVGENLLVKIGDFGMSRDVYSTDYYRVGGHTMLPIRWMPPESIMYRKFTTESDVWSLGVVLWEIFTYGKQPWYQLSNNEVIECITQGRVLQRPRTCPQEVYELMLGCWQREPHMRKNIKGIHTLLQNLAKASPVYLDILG", "assay": "Binding affinity to wild-type human partial length TRKB (Q547 to G838 residues) expressed in mammalian expression system assessed as remaining unbound target protein level at 1000 nM by Kinomescan method relative to control"}, "[12]": {"target": "Cyclin-dependent kinase 7 (Homo sapiens) (UniProt P50613)", "assay": "Inhibition of CDK7 in human MV4-11 cells assessed as decrease in RNA polymerase 2 phosphorylation at Ser 5 residues up to 3 uM after 2 hrs by immunoblotting analysis", "type": "cell-based"}, "[13]": {"target": "Tyrosine-protein kinase ZAP-70 (Homo sapiens) (UniProt P43403)", "assay": "Binding affinity to wild-type human partial length ZAP70 (D20 to G299 residues) expressed in mammalian expression system assessed as remaining unbound target protein level at 1000 nM by Kinomescan method relative to control"}, "[14]": {"assay": "MRT (0 to infinity) in mouse at 10 mg/kg, po by LC-MS/MS analysis", "type": "ADME, organism-based", "settings": "in vivo"}, "[15]": {"tested_on": "COLO 205", "assay": "Antiproliferative activity against human COLO205 cells after 72 hrs by Celltiter-Glo assay", "type": "functional", "settings": "COLO 205, 72 h", "method_in_brief": "as §3"}, "[16]": {"target": "Serine/threonine-protein kinase D2 (Homo sapiens) (UniProt Q9BZL6)", "sequence (Q9BZL6 whole entry, the tested form may be a part)": "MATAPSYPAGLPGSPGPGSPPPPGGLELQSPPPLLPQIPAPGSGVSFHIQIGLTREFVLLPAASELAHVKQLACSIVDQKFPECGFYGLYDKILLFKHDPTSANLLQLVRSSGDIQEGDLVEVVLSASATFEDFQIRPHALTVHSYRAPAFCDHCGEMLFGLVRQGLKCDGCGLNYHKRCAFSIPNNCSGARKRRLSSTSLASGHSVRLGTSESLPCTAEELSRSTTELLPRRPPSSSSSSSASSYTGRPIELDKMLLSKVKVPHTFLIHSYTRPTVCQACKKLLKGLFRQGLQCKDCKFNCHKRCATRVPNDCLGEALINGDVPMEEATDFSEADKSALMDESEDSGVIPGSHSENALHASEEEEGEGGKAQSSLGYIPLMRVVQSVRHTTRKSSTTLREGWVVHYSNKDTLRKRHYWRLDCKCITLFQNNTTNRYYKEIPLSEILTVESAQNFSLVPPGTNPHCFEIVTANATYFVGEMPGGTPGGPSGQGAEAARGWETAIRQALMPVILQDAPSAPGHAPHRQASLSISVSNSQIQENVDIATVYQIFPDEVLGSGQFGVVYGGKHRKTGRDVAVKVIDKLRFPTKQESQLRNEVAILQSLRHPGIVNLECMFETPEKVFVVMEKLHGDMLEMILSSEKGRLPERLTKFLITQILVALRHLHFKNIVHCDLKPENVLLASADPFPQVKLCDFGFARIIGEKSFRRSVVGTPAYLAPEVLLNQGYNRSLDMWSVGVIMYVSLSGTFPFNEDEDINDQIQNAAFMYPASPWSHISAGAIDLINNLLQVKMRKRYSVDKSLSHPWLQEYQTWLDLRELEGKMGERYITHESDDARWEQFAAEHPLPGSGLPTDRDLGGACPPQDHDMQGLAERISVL", "assay": "Binding affinity to wild-type human partial length PRKD2 (A519 to E838 residues) expressed in bacterial expression system assessed as remaining unbound target protein level at 1000 nM by Kinomescan method relative to control"}, "[17]": {"tested_on": "MOLM-13", "assay": "Antiproliferative activity against human MOLM13 cells after 72 hrs by Celltiter-Glo assay", "type": "functional", "settings": "MOLM-13, 72 h", "method_in_brief": "as §3"}, "[18]": {"tested_on": "Epidermal growth factor receptor (Homo sapiens), P00533 [G719C]", "assay": "Binding affinity to human partial length EGFR G719C mutant (R669 to V1011 residues) expressed in bacterial expression system assessed as remaining unbound target protein level at 1000 nM by Kinomescan method relative to control", "method_in_brief": "(§4)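 KINOMEscan competition-binding profiling across the panel of 468 kinases and mutants, with inhibitor tested at 1 μM. Binding is expressed as percent of control, with DMSO as the reference control.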"}, "[19]": {"target": "Mitogen-activated protein kinase kinase kinase 20 (Homo sapiens) (UniProt Q9NYL2)", "sequence (Q9NYL2 2-800 limits assumed)": "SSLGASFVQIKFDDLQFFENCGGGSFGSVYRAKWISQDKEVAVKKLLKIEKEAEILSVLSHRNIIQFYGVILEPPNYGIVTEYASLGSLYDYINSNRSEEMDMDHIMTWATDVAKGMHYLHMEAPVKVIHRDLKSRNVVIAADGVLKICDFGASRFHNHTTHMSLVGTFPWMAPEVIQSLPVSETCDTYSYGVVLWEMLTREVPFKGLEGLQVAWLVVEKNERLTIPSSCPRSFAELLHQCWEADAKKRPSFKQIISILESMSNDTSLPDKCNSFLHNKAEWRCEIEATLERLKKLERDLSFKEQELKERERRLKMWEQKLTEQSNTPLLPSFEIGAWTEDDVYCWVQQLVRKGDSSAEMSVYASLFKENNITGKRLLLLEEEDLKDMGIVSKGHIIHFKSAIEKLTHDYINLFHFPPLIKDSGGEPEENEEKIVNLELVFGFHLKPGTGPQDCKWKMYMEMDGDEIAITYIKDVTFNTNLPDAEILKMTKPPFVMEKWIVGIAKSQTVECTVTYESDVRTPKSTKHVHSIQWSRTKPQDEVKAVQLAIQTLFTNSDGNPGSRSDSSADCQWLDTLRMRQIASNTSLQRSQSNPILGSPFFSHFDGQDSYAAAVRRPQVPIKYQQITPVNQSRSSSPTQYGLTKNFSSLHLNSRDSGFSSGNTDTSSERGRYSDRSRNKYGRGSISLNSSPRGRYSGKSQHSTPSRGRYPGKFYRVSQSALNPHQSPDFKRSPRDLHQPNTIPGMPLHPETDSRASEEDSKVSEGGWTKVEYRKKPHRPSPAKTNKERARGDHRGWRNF", "assay": "Binding affinity to wild-type human partial length ZAK (M1 to L331 residues) expressed in bacterial expression system assessed as remaining unbound target protein level at 1000 nM by Kinomescan method relative to control"}, "[20]": {"tested_on": "Canis familiaris", "assay": "AUC (0 to infinity) in beagle dog at 2 mg/kg, iv by LC-MS/MS analysis", "type": "ADME, organism-based, Canis lupus familiaris", "design": "dose 2 mg/kg, route intravenous, time infinity", "settings": "in vivo", "method_in_brief": "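Non-compartmental PK. Male SD rats 190-210 g, mice and beagle dogs acclimatized one week, fasted 12 h with water, split into iv and po groups (mice 48, rats 6, dogs 6). iv 3/3/2 mg/kg (mice/rats/dogs); po 10/20/10 mg/kg; vehicle DMSO in 5% glucose water. Blood at 2 or 5 to 720 min; plasma protein-precipitated with methanol, caffeine internal standard, LC-MS/MS.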"}, "[21]": {"tested_on": "Epidermal growth factor receptor (Homo sapiens), P00533 [T790M]", "assay": "Binding affinity to human partial length EGFR T790M mutant (R669 to G1022 residues) expressed in mammalian expression system assessed as remaining unbound target protein level at 1000 nM by Kinomescan method relative to control", "method_in_brief": "as §4"}}, "note": "Active and inactive are the calls of the source.", "data": [{"molecule": "COCCN[C@H]1CC[C@H](Nc2cc(-c3csc(NCC4(C#N)CCOCC4)n3)c(Cl)cn2)CC1", "values": [{"measurement": "Activity", "setting": "[1]", "result": 100, "unit": "%"}, {"measurement": "Activity", "setting": "[2]", "result": 93, "unit": "%"}, {"measurement": "Activity", "setting": "[3]", "result": 95, "unit": "%"}, {"measurement": "Activity", "setting": "[4]", "result": 92, "unit": "%"}, {"measurement": "GI50", "setting": "[5]", "result": 0.0066, "unit": "µM"}, {"measurement": "Activity", "setting": "[6]", "result": 77, "unit": "%"}, {"measurement": "Activity", "setting": "[7]", "result": 86, "unit": "%"}, {"measurement": "Activity", "setting": "[8]", "result": 100, "unit": "%"}, {"measurement": "Activity", "setting": "[9]", "result": 94, "unit": "%"}, {"measurement": "Ratio IC50", "setting": "[10]", "result": "> 1000"}, {"measurement": "Activity", "setting": "[11]", "result": 79, "unit": "%"}, {"measurement": "inhibition", "setting": "[12]", "result": "inactive"}, {"measurement": "Activity", "setting": "[13]", "result": 79, "unit": "%"}, {"measurement": "MRT inf", "setting": "[14]", "result": 3.48, "unit": "h"}, {"measurement": "GI50", "setting": "[15]", "result": 0.014, "unit": "µM"}, {"measurement": "Activity", "setting": "[16]", "result": 70, "unit": "%"}, {"measurement": "GI50", "setting": "[17]", "result": 0.012, "unit": "µM"}, {"measurement": "Activity", "setting": "[18]", "result": 98, "unit": "%"}, {"measurement": "Activity", "setting": "[19]", "result": 96, "unit": "%"}, {"measurement": "AUC", "setting": "[20]", "result": 3121.69, "unit": "ng·h/mL"}, {"measurement": "Activity", "setting": "[21]", "result": 100, "unit": "%"}]}]}
